We go through one compound from ChEMBL document CHEMBL4145666, “In Search of Selectivity in Inhibition of ADAM10” (ACS Med Chem Lett, 2018).

The structures appear in SMILES notation.

What all share (assay type): ADME, organism-based
Data set [1] is described as follows: AUC (0 to last) in CD-1 mouse brain assessed per mg tissue at 10 mg/kg, ip by UPLC analysis. The note with it: in vivo. In a few lines: (§1)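 Male CD-1 mice, 6–7 weeks old, about 30 g, fed and watered ad libitum. Single dose of 10 mg/kg ip or 25 mg/kg sc, given as 100 μL formulation; n = 3 per time point per route. At set times, blood was taken by cardiac puncture with heparinized syringes and spun to plasma. Brains were harvested after transcardiac saline perfusion, weighed and flash-frozen. Brain levels are in pmol/mg tissue.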

Data set [2] is described as follows: AUC (0 to infinity) in CD-1 mouse brain assessed per mg tissue at 10 mg/kg, ip by UPLC analysis. Further details: dose 10 mg/kg, route intraperitoneal, time infinity. The note with it: in vivo. In a few lines:
as §1

Data set [3] can be described thus: Ratio of AUC (0 to infinity) in brain to plasma in CD-1 mouse at 10 mg/kg, ip by UPLC analysis. The note with it: read-out: Ratio AUC. In a few lines:
(§2)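 Male CD-1 mice (6–7 weeks, about 30 g) received one dose: 10 mg/kg ip or 25 mg/kg sc, with n = 3 per time point per route. At set times, plasma came from heparinized cardiac-puncture blood. Brain was taken after transcardiac saline perfusion, weighed and flash-frozen. Brain levels were in pmol/mg tissue, plasma in μM. Value is AUCbrain/AUCplasma.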

Data set [4] in a line: AUC (0 to last) in CD-1 mouse plasma at 10 mg/kg, ip by UPLC analysis. Further details: dose 10 mg/kg, time 0 - last, route intraperitoneal. The procedure, abridged: as §1
A short description of data set [5]: AUC (0 to infinity) in CD-1 mouse plasma at 10 mg/kg, ip by UPLC analysis. Further details: dose 10 mg/kg, route intraperitoneal, time infinity. The procedure, abridged:
as §1

Data set [6] is described as follows: Primary phase half life in CD-1 mouse plasma at 10 mg/kg, ip by UPLC analysis. The note with it: read-out: alphat1/2. In a few lines:
as §1

Data set [7] in a line: Elimination half life in CD-1 mouse plasma at 10 mg/kg, ip by UPLC analysis. The note with it: read-out: beta t1/2. The procedure, abridged:
as §1

Data set [8] in a line: AUC (0 to last) in CD-1 mouse brain assessed per mg tissue at 25 mg/kg, sc by UPLC analysis. The note with it: in vivo. The procedure, abridged:
as §1

Data set [9] can be described thus: AUC (0 to infinity) in CD-1 mouse brain assessed per mg tissue at 25 mg/kg, sc by UPLC analysis. More on the design: dose 25 mg/kg, route subcutaneous, time infinity. The note with it: in vivo. In a few lines:
as §1

Data set [10] in a line: Primary phase half life in CD-1 mouse brain at 25 mg/kg, sc by UPLC analysis. The note with it: read-out: alphat1/2. In a few lines:
as §1

Data set [11] is described as follows: Elimination half life in CD-1 mouse brain at 25 mg/kg, sc by UPLC analysis. The note with it: read-out: beta t1/2. The procedure, abridged:
as §1

Data set [12] is described as follows: Ratio of AUC (0 to infinity) in brain to plasma in CD-1 mouse at 25 mg/kg, sc by UPLC analysis. The note with it: read-out: Ratio AUC. In a few lines:
as §2

Data set [13] in a line: AUC (0 to last) in CD-1 mouse plasma at 25 mg/kg, sc by UPLC analysis. Further details: dose 25 mg/kg, route subcutaneous, time 0 - last. The procedure, abridged: as §1
Data set [14] in a line: AUC (0 to infinity) in CD-1 mouse plasma at 25 mg/kg, sc by UPLC analysis. Further details: dose 25 mg/kg, route subcutaneous, time infinity. In a few lines: as §1
Data set [15] is described as follows: Primary phase half life in CD-1 mouse plasma at 25 mg/kg, sc by UPLC analysis. The note with it: read-out: alphat1/2. The procedure, abridged:
as §1

Data set [16] is described as follows: Elimination half life in CD-1 mouse plasma at 25 mg/kg, sc by UPLC analysis. The note with it: read-out: beta t1/2. In a few lines: as §1

`O=C(NO)[C@H]1C[C@H](OC(=O)N2CCCC2)CC[C@@H]1C(=O)N1CCC(c2ccccc2)CC1`: the AUClast in [1] turned out to be 12.1 pmol·min; in [8], 51.2 pmol·min. Also, the values for the AUC in [2] and in data set [9] were 14 pmol·min/mg and 77 pmol·min/mg, respectively. The Kp in data set [3] worked out at 0.0761; in data set [12], 0.0693. Further, the values for the AUC(0-t) in data set [4] and in data set [13] were 2.58 µM·h and 18.4 µM·h, respectively. In addition, the AUC(0-inf) (commonly total exposure, with the tail of the curve extrapolated) is 3.07 µM·h in data set [5] and 18.5 µM·h in data set [14]. For the same compound, the half-life in data set [6] was 0.207 h; in data set [7], 5.25 h; in data set [10], 0.19 h; in [11] it was 10.5 h; in [15] it was 0.257 h; in data set [16] it was 2.63 h.
